Test results from ChEMBL document CHEMBL5046273, “Development of a Novel, Small-Molecule Brain-Penetrant Histone Deacetylase Inhibitor That Enhances Spatial Memory Formation in Mice” (J Med Chem, 2022).
Activity calls are given as the source filed them. The calls are words filed in the database; no cut-off is given here.

Key:
[1] = Drug uptake in BALB/c mouse brain at 40 mg/kg, ip measured upto 60 mins by mass spectroscopy analysis; assay type: ADME, organism-based; settings: in vivo, 1 h
Method in brief: (§1)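 BALB/c mice received 40 mg/kg i.p. Retro-orbital blood was collected under isoflurane, then liver and whole brain after CO2 euthanasia, at 10, 30 and 60 min. Acetonitrile extracts were spin-filtered with 4,5-diphenylimidazole as instrument standard and analysed by LC–MS/MS.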

[2] = Drug uptake in BALB/c mouse liver at 40 mg/kg, ip measured upto 60 mins by mass spectroscopy analysis; assay type: ADME, organism-based; settings: in vivo, 1 h; method in brief: as §1
[3] = Drug uptake in BALB/c mouse hippocampus at 20 to 40 mg/kg, ip measured after 10 mins by mass spectroscopy method; assay type: ADME, organism-based; settings: in vivo, dose 20-40 mg/kg
Method in brief: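 BALB/c mice were dosed i.p.: 20 mg/kg with brains taken at 10 min (two mice), or 40 mg/kg with brains taken at 10 and 30 min. Dorsal hippocampus was dissected on wet ice, extracted in acetonitrile and analysed by LC–MS/MS in MRM mode (m/z 485 [M+Na+] transitions) against a 4,5-diphenylimidazole internal standard.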

[4] = Tmax in Swiss Webster mouse blood at 40 mg/kg, ip by LC-MS/MS analysis; assay type: ADME, organism-based
Method in brief: (§2)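 Single i.p. dose of 40 mg/kg in Swiss Webster mice; blood, brain and liver taken at several time points. Tissues homogenized in acetonitrile, centrifuged, spin-filtered, dried and reconstituted, with 4,5-diphenylimidazole as instrument standard. Quantified by LC–MS/MS on a C18 column with a formic acid/MeCN gradient. Mean ± SD (n = 4), fitted to a two-compartment PK model.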

[5] = Cmax in Swiss Webster mouse blood at 40 mg/kg, ip by LC-MS/MS analysis; assay type: ADME, organism-based; parameters: route intraperitoneal, dose 40 mg/kg; settings: in vivo; method in brief: as §2
[6] = Half life in Swiss Webster mouse blood at 40 mg/kg, ip by LC-MS/MS analysis; assay type: ADME, organism-based; settings: in vivo; method in brief: as §2
[7] = Tmax in Swiss Webster mouse brain at 40 mg/kg, ip by LC-MS/MS analysis; assay type: ADME, organism-based; method in brief: as §2
[8] = Cmax in Swiss Webster mouse brain at 40 mg/kg, ip by LC-MS/MS analysis; assay type: ADME, organism-based; parameters: route intraperitoneal, dose 40 mg/kg; method in brief: as §2
[9] = Half life in Swiss Webster mouse brain at 40 mg/kg, ip by LC-MS/MS analysis; assay type: ADME, organism-based; settings: in vivo; method in brief: as §2
[10] = AUC in Swiss Webster mouse brain at 40 mg/kg, ip by LC-MS/MS analysis; assay type: ADME, organism-based; parameters: dose 40 mg/kg; settings: in vivo; method in brief: as §2
[11] = Tmax in Swiss Webster mouse liver at 40 mg/kg, ip by LC-MS/MS analysis; assay type: ADME, organism-based; method in brief: as §2
[12] = Cmax in Swiss Webster mouse liver at 40 mg/kg, ip by LC-MS/MS analysis; assay type: ADME, organism-based; parameters: route intraperitoneal, dose 40 mg/kg; method in brief: as §2
[13] = Half life in Swiss Webster mouse liver at 40 mg/kg, ip by LC-MS/MS analysis; assay type: ADME, organism-based; settings: in vivo; method in brief: as §2
[14] = AUC in Swiss Webster mouse liver at 40 mg/kg, ip by LC-MS/MS analysis; assay type: ADME, organism-based; parameters: dose 40 mg/kg; settings: in vivo; method in brief: as §2
Mus musculus [15] = test: Cognitive enhancing effect in C57BL/6 mouse assessed as enhanced spatial memory at 20 to 40 mg/kg, ip measured after 24 hrs; assay type: functional, organism-based; settings: dose 20-40 mg/kg
Method in brief: (§3)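 Male C57BL/6 mice trained to 30 s of total exploration of two identical objects (20 min maximum). Immediately afterwards they received one i.p. injection at 5 mL/kg in 100% DMSO (20, 30 or 40 mg/kg); vehicle DMSO, NaBu 600 mg/kg in saline. Object placement (moved object) tested at 24 h and object recognition (novel object) at 48 h. Time with that object compared to chance (15 s) by one-sample t-test.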

[16] = Elimination rate in Swiss Webster mouse brain at 40 mg/kg, ip by LC-MS/MS analysis; assay type: ADME, organism-based; method in brief: as §2
[17] = Elimination rate in Swiss Webster mouse liver at 40 mg/kg, ip by LC-MS/MS analysis; assay type: ADME, organism-based; method in brief: as §2
Mus musculus [18] = test: Cognitive enhancing effect in C57BL/6 mouse assessed as enhanced object recognition memory consolidation at 20 to 40 mg/kg, ip measured after 48 hrs; assay type: functional, organism-based; settings: dose 20-40 mg/kg; method in brief: as §3

SMILES: CC(C)(C)OC(=O)CC(O)/C=C/CCSSCC/C=C/C(O)CC(=O)OC(C)(C)C (stereo not drawn)
- Drug uptake [1]: Active
- Drug uptake [2]: Active
- Drug uptake [3]: Active
- Tmax [4]: 10 min
- Cmax [5]: 131.2 ng/mL
- t1/2 [6]: 45.4 min
- Tmax [7]: 10 min
- Cmax [8]: 82.5 ng/g
- t1/2 [9]: 13.4 min
- AUC [10]: 2019 ng·min/g
- Tmax [11]: 10 min
- Cmax [12]: 530 ng/g
- t1/2 [13]: 41 min
- AUC [14]: 31091 ng·min/g
- Activity (Mus musculus [15]): Active
- k el [16]: 0.000867 s⁻¹
- k el [17]: 0.000283 s⁻¹
- Activity (Mus musculus [18]): inactive
